Laboratory results published in paper PMC4089878 (Molecular cancer therapeutics, 2013).

Tests used:
K562 cells [1] = assay: Cytotoxicity / viable cell count in K562 leukemic cells; format: cell-based, human
[2] = test system: ID1 protein in K562 cells; assay: Western blot of USP1 and ID1 protein levels in K562 cells; format: cell-based, human; conditions: for USP1 and ID1 protein levels: Western blot, 24 hrs (Pimozide 48 hrs)
[3] = test system: primary human cord blood CD34+ cells; assay: Growth of normal cord blood CD34+ cells; format: cell-based; conditions: Supplementary figure 5
K562 xenograft = assay: K562 mouse xenograft; format: in vivo, athymic nude mice; conditions: 15 mg/kg daily ip, nude mice
Method in brief: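 Athymic nude mice aged 6–8 weeks were injected subcutaneously in the flank with 5 × 10^6 K562 cells mixed 1:1 with matrigel. At […] tumor size, mice received 15 mg/kg daily ip in 2% DMSO + 0.3% tartaric acid, or vehicle alone (n=10 per group). Tumor volume was calculated as width² × length/2 and compared by […] t-test.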

K562 cells [4] = assay: Apoptosis; format: cell-based, human; conditions: 24 hrs (Pimozide 48 hrs)
[5] = test system: MOLM14, OCI-AML3, U937 and SK-NO1; assay: Cytotoxicity in AML cell lines; format: cell-based, human; conditions: 24 hrs
[6] = test system: primary AML bone marrow and peripheral blood cells; assay: Cytotoxicity in primary AML patient cells; format: cell-based, human; conditions: 48-72 hrs
Method in brief: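 Fresh bone marrow and peripheral blood were taken from AML patients, and mononuclear cells were harvested. These were cultured in triplicate with test compound or DMSO for 48–72 h, and viability was determined. Data come from 3 patient samples, shown as mean ± SEM.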

Ub-FANCD2 = assay: Western blot of Ub-FANCD2, Ub-FANCI, Ub-PCNA levels; format: cell-based, human; conditions: supplementary figure 6
K562 cells [7] = assay: Benzidine staining differentiation of K562 cells; format: cell-based, human; conditions: low dose, 5 days
U2OS-DRGFP cells = assay: DR-GFP homologous recombination reporter; format: cell-based, human; conditions: 24 h treatment
Method in brief: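 U2OS-DRGFP cells carry a single chromosomally integrated copy of the HR substrate and were grown in DMEM with 10% FBS. DSBs were induced by I-SceI expression after plasmid transfection. After 24 h, cells were exposed to test compound for 24 h. The percentage of viable GFP-positive cells was measured by FACS and normalized to the solvent vehicle group.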

native USP1/UAF1 complex = assay: HA-Ub-VS competition assay on native USP1 in cell extracts; format: cell-based, human; conditions: K562 cells treated 24 hrs (SJB2-043 1 μM); Ub-Aldehyde 5 μM added to extract
native USP1/UAF1 complex, sequence (O94782 1-671 limits assumed): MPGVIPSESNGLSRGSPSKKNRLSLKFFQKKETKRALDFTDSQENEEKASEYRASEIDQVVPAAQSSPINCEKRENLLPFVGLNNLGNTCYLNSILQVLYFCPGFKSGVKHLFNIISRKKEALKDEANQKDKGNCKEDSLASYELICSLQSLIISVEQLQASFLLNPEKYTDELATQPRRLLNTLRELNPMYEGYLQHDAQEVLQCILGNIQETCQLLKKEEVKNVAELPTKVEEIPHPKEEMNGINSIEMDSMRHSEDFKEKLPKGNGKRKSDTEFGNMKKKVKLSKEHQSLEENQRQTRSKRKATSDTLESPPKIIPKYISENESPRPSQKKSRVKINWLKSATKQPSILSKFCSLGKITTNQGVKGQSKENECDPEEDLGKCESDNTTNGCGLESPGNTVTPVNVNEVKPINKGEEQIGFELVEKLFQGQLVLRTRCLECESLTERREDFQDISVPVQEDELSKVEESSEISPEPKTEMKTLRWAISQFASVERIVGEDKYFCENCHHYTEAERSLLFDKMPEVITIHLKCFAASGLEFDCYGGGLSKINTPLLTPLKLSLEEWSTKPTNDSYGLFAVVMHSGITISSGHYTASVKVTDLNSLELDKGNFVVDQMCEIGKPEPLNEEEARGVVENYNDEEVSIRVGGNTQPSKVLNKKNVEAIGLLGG
native USP1/UAF1 complex, sequence (Q8TAF3 whole entry, further chain): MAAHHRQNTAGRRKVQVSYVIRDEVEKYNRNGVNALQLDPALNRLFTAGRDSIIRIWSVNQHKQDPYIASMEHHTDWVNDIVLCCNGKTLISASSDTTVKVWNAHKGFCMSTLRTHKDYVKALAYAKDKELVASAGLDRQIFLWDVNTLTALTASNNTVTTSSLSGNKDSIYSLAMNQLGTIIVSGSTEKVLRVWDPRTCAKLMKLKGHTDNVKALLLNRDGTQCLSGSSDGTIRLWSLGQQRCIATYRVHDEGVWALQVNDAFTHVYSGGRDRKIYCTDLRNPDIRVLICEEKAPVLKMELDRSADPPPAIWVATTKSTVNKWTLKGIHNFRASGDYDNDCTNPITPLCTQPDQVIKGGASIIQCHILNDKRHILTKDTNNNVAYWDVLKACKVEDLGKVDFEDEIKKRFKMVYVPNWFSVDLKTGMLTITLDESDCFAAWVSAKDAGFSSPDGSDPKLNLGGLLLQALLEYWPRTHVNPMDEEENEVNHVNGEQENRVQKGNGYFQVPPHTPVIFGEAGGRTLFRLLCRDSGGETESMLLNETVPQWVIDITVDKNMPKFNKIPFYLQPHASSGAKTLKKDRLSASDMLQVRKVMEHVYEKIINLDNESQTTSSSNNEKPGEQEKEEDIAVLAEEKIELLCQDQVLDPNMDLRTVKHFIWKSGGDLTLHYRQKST
Method in brief: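 K562 cells were treated with test compound or DMSO for 24 h. Cell extracts were then incubated with 0.5 μM final HA-Ub-vinylsulfone for 45 min at 30 °C. As a control, an aliquot of untreated extract was pretreated with 5 μM ubiquitin-aldehyde before probe addition. Samples were immunoblotted with anti-HA and anti-USP1 antibodies.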

## O=c1[nH]c2ccccc2n1C1CCN(CCCC(c2ccc(F)cc2)c2ccc(F)cc2)CC1 [Pimozide, reference compound]
K562 cells [1]; 48 hrs
  K562 cell growth: dose-dependent inhibition of K562 cell growth
[2]
  USP1 and ID1 protein levels: promoted ID1 degradation
[3]
  effect on normal human cord blood CD34+ cells: tolerated at high micromolar doses
K562 xenograft
  tumor growth in K562 xenograft: modest inhibition of tumor growth
K562 cells [4]
  apoptosis of K562 cells: induction of apoptosis

## O=C1c2ccccc2C(=O)c2oc(-c3ccccc3)nc21 [SJB2-043]
K562 cells [1]; read-out: EC50, decrease in the number of viable K562 cells, 24 hrs, ± 0.08 (95% Confidence Limits)
  EC50: ~1.07 µM
[2]; 2 μM, 18 hrs or 26 hrs
  USP1/ID1 degradation, time course: complete degradation of USP1/ID1
[2]
  USP1 and ID1 protein levels: dose-dependent decrease in USP1 levels and a concomitant degradation of ID1 protein
[5]
  cytotoxicity in AML cell lines: dose-dependent cytotoxicity and concomitant ID1 degradation
[6]
  cytotoxicity on primary AML bone marrow and peripheral blood cells: dose-dependent cytotoxicity
[3]
  effect on normal human cord blood CD34+ cells: did result in growth inhibition
Ub-FANCD2
  levels of Ub-FANCD2 / Ub-PCNA: increased the level of Ub-FANCD2
K562 cells [4]
  apoptosis of K562 cells: induced apoptosis of K562 cells in a dose-dependent manner
K562 cells [7]
  differentiation of K562 cells: activated differentiation of K562 cells into hemoglobin-expressing erythroid cells

## O=C1c2ccccc2C(=O)c2oc(-c3cccnc3)nc21 [SJB3-019A]
K562 cells [1]; K562 cells
  potency relative to SJB2-043 in cytoxicity in K562 cells: 5 times
[2]
  potency relative to SJB2-043 in promoting ID1 degradation: 5 times
U2OS-DRGFP cells
  gene conversion / HR activity: decreased the HR activity
Ub-FANCD2
  levels of Ub-FANCD2 / Ub-PCNA: increased the levels of Ub-FANCD2 and Ub-PCNA

## Ub-aldehyde
Native USP1/UAF1 complex
  Ub-VS labeling of native USP1: complete loss of USP1-Ub-VS conjugates
